# Compound activity deposited in PubChem BioAssay by Broad Institute.
# Only some compounds are listed: those with a hit (about 5.9% of all), similar ones and a draw of the others.
# T cruzi growth-1: T. cruzi intracellular proliferation inhibitors, primary screen, cell-based, beta-gal Tulahuen parasites, NIH3T3 host, luminescence. 5.9% of 77,000 active. inhibition, % at 8.34 µM. T. cruzi beta-gal in NIH3T3, GalScreen luminescence, 90 h;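 active = mean inhibition above about 93%, with at least 55% of replicates each passing it, limit read from the data, passing the limit was not always enough; inconclusive = only one of those two conditions holds; inactive = neither condition holds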
# GASC1 inh: inhibitors of GASC-1 (KDM4C) histone demethylase, primary screen, biochemical, single concentration HTS; Lysine-specific demethylase 4C (Homo sapiens), Q9H3R0; GST-KDM4C 2-372, H3K9me3 peptide, LANCE TR-FRET; inhibition, % at 12.5 µM; 0.15% of 96,000 active; AID 720574, 2013;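 active = mean replicate inhibition above about 25%, with at least 55% of replicates also reaching it, limit read from the data, passing the limit was not always enough; inconclusive = only one of those two conditions met; inactive = neither condition met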
#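 System: N-terminal GST-fused human GASC-1 (KDM4C) fragment, residues 2-372; amount: enzyme final amount 10 nM; incubation: reaction 30 min RT, detection step 1 h RT; medium: HEPES buffer, pH 7.5, plus ascorbate; technique: LANCE TR-FRET, Eu antibody, ULight-streptavidin, EDTA, ex 340 nm, em 618/671 nm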
# Pf Dd2 growth: P. falciparum Dd2 growth inhibitors, primary screen, SYBR Green fluorescence, single dose replicates; 72 h; active compounds read low; activity change, % at 10 µM; 2.3% of 94,000 active; AID 1159554, 2015; in the data active = activity change below about -80%; inconclusive = no clear call, values can overlap the other calls
# IDH1 mut inh: inhibitors of IDH1 R132H reductase, primary screen, biochemical, plate reader, single point | AID 624101, 2012 | inhibition, % at 10 µM | 0.18% of 70,000 active | diaphorase/resazurin fluorescence, 60 min | Isocitrate dehydrogenase [NADP] cytoplasmic (Homo sapiens), O75874; in the data active = inhibition above about 34%; inconclusive = no clear call, values can overlap the other calls; inactive = below about 11%
# Target sequence (O75874 whole entry R132H): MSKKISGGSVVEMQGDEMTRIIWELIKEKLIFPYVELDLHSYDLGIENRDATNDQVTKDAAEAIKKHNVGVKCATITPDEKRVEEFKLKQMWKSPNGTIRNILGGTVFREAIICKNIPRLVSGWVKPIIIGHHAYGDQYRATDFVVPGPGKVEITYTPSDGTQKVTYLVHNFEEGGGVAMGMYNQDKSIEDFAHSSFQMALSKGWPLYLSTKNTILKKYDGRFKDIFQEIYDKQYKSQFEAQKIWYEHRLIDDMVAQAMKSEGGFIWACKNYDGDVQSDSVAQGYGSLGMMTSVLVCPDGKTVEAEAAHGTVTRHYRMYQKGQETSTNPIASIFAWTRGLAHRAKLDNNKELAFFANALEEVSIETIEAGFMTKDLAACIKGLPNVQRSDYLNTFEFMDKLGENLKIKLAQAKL
# T cruzi growth-2: T. cruzi intracellular proliferation inhibitors, confirmation, cell-based, NIH3T3 host, beta-gal parasite, luminescence, cherry-pick; shares compounds with T cruzi growth-1; T. cruzi beta-gal in NIH3T3, GalScreen luminescence, 90 h; inhibition, % at 8.35 µM; 72% of 5,600 active;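 active = mean replicate inhibition above about 95% and at least 55% of replicates individually reaching it, limit read from the data; inconclusive = only one of the two criteria is met; inactive = neither criterion is met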
# T cruzi growth-3: inhibitors of intracellular T. cruzi replication, confirmation, NIH3T3 host cells, beta-gal parasites, cherry-pick, set 2; inhibition, % at 2.09 µM; AID 651740, 2012; T. cruzi beta-gal in NIH3T3, GalScreen luminescence, 90 h; 21% of 5,600 active; shares compounds with T cruzi growth-1;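 active = mean inhibition above about 95%, with at least 55% of replicates also reaching it, limit read from the data; inconclusive = meets just one of the two conditions; inactive = meets neither condition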
# 3T3 cytotox: cytotoxicity in mouse NIH/3T3 fibroblasts, confirmation, cytotoxicity control for T. cruzi proliferation inhibitor project, cell-based, cherry-pick, single point | NIH/3T3 viability, CellTiter-Glo ATP luminescence, 90 h | AID 651742, 2012 | cytotoxicity (signal decrease), % at 8.35 µM | 14% of 5,600 active | shares compounds with T cruzi growth-1;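 active = mean signal decrease across replicates above about 35% based on untreated-well scatter, with enough replicates individually passing, limit read from the data; inconclusive = no rule stated though some were filed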
# 3T3 cytotox 2: NIH/3T3 fibroblast cytotoxicity, confirmation, cytotoxicity control, cell-based, cherry-pick, single point, set 2; AID 651744, 2012; inhibition, % at 24.9 µM; shares compounds with T cruzi growth-1; NIH/3T3 viability, CellTiter-Glo ATP luminescence, 90 h; 56% of 5,600 active;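 active = mean loss of cell viability signal at or above a set limit, and enough replicates individually reaching it; inconclusive = meets only the mean limit or only the replicate share; inactive = meets neither condition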
# A number is an active result; - = inactive; ? = inconclusive; . = not tested or not shown.
SMILES,T cruzi growth-1,GASC1 inh,Pf Dd2 growth,IDH1 mut inh,T cruzi growth-2,T cruzi growth-3,3T3 cytotox,3T3 cytotox 2
Cc1c(CCC(=O)O)c(=O)oc2cc(O)c(Cl)cc12,.,.,.,-,.,.,.,.
C[C@@H]1CN([C@H](C)CO)C(=O)c2cc(/C=C/c3ccccc3)cnc2O[C@@H]1CN(C)Cc1ccc2c(c1)OCO2,86,-,-,-,109,-,-,102
C[C@@H](O)C#Cc1ccc([C@H]2[C@H]3CN(C(=O)c4ccncc4)CCCCN3[C@H]2CO)cc1,?,-,-,.,?,-,-,-
CC(C)C#Cc1ccc([C@@H]2[C@@H](C#N)N(C(=O)c3ccccn3)[C@H]2CO)cc1,-,-,-,.,.,.,.,.
C[C@H](CO)N1C[C@H](C)[C@@H](CN(C)C(=O)Nc2ccc(C(F)(F)F)cc2)OCCCC[C@H](C)Oc2ccc(NC(=O)NC3CCCCC3)cc2C1=O,113,-,-,.,105,105,-,-
Cc1ccc(S(=O)(=O)Nc2ccc3c(c2)C(=O)N([C@H](C)CO)C[C@@H](C)[C@H](CN(C)Cc2ccccc2)OCCCC[C@@H](C)O3)cc1,93,-,-,.,109,-,-,86
C[C@@H]1CCCCO[C@@H](CN(C)Cc2ccc(Cl)c(Cl)c2)[C@H](C)CN([C@@H](C)CO)C(=O)c2cc(NC(=O)Nc3ccc(F)cc3)ccc2O1,103.6,-,-,-,101.4,117.3,-,-
COc1ccc(NC(=O)C(=O)NCC(=O)Nc2ccc(OC)c(Cl)c2)cc1,.,.,.,-,.,.,.,.
C[C@@H]1CCCCO[C@@H](CN(C)Cc2ccc(C(F)(F)F)cc2)[C@@H](C)CN([C@@H](C)CO)C(=O)c2cc(NC(=O)CCCN(C)C)ccc2O1,100,-,-85,-,105,-,-,102
C[C@H](CO)N1C[C@H](C)[C@H](CN(C)Cc2ccc(Oc3ccccc3)cc2)Oc2c(NC(=O)c3ccc(-c4nccs4)cc3)cccc2C1=O,103,-,-,.,110,109,-,25
CC(Oc1ccc(Br)cc1)c1nc(-c2ccccn2)no1 (stereo not given),.,.,.,-,.,.,.,.
CN(C)C(=O)c1cccc(-c2ccc([C@H]3[C@@H](CO)N(C(=O)C4CCC4)[C@H]3C#N)cc2)c1,104,-,-,.,-,-,-,-
C[C@@H]1CCCCO[C@@H](CN(C)CC2CCCCC2)[C@H](C)CN([C@@H](C)CO)C(=O)c2cc(NC(=O)Nc3ccc(F)cc3)ccc2O1,113.7,-,-,.,99.0,-,-,106.2
COc1ccc2c3c([nH]c2c1)[C@H](CO)N(C(=O)Nc1ccc(F)cc1)CC31CN(Cc2ccccc2OC)C1,.,.,-,.,.,.,.,.
CCC(=O)N1CCCCN2[C@@H](CO)[C@@H](c3ccc(-c4cccnc4)cc3)[C@@H]2C1,96,-,-,.,-,-,-,-
OC(CSc1cccc2cccnc12)Cn1c2ccccc2c2ccccc21 (stereo not given),.,.,.,-,.,.,.,.
C[C@@H]1CN([C@@H](C)CO)C(=O)c2cc(-c3cncnc3)cnc2O[C@H]1CN(C)C(=O)Nc1ccc2c(c1)OCO2,98,-,-,-,-,-,-,-
Cc1ccc(S(=O)(=O)N2C(=O)CCC2C(=O)Nc2cccc(Br)c2)cc1 (stereo not given),.,.,.,-,.,.,.,.
